Assay results reported in the EternaBench riboswitch data.

Tested on: MS2 coat protein
Assay: apparent Kd, MS2 coat protein; higher = weaker binding; RNA-MaP array
How it was run: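 Designed RNAs were produced on an Illumina sequencing chip by transcription of sequenced DNA templates. Binding to fluorescently labeled MS2 coat protein (1.5 nM to 3 μM) was measured at room temperature with or without input ligand. The apparent Kd is the median of per-cluster binding-curve fits. Designs were excluded when measured on fewer than 10 clusters.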

[1] = designed as: OFF switch for flavin mononucleotide, no ligand
[2] = ligand present: flavin mononucleotide, designed as: OFF switch for flavin mononucleotide
[3] = designed as: ON switch for flavin mononucleotide, no ligand
[4] = ligand present: flavin mononucleotide, designed as: ON switch for flavin mononucleotide
[5] = designed as: ON switch for tryptophan, no ligand
[6] = ligand present: tryptophan, designed as: ON switch for tryptophan
[7] = designed as: OFF switch for theophylline, no ligand
[8] = ligand present: theophylline, designed as: OFF switch for theophylline
[9] = designed as: OFF switch for tryptophan, no ligand
[10] = ligand present: tryptophan, designed as: OFF switch for tryptophan

## UAGUAACAUGAGGAUCACCCAUGUGAGGAUAUCUGGCUAGGCUAAAGCAGAGAAACCAAGAGAAGGCACGGGAU
[1]
  apparent Kd: 19.4 nM
[2]
  apparent Kd: 20.8 nM

## UAUAAGGAAGGAUAUAGGCUGCAAAACAUGAGGAUCACCCAUGUGAACCGACGACGCCAACUAGAAGGUCCCUAUG
[1]
  apparent Kd: 13.5 nM
[2]
  apparent Kd: 12.9 nM

## UAUCGGGCAGGAUAUACAUGCGAUUACACUCUUCGGAAAGUACAUGAGGAUCACCCAUGUAGAAGGGCCAAGUG
[1]
  apparent Kd: 10.4 nM
[2]
  apparent Kd: 11 nM

## UCACAUGAGGAUCACCCAUGUAAAUCACACGACGGUGCUGUCAAGGAUAUGUUACGCUCAGGGCUACAGAAGGUGAUGGUCAAG
[3]
  apparent Kd: 52.7 nM
[4]
  apparent Kd: 25.2 nM

## UCACUCUGCCGAGGAUAUGCUGGGUCUGACAUGAGGAUCACCCAUGUAACGGGCAGAGUGUUCCAGCAGAAGGCGGCCAGUACC
[3]
  apparent Kd: 42.5 nM
[4]
  apparent Kd: 44.6 nM

## UCAUGAAAGUCAGGAUAUGGCCACAUGAGGAUCACCCAUGUUUGCUUUAUCGAGCGAAACUGAGACCAGAAGGGACGGACAUUC
[3]
  apparent Kd: 20.8 nM
[4]
  apparent Kd: 11.1 nM

## UCCCUACCGUCGGCCGCCACUGGGUCAUACAGUUCGUAACUACAUGAGGAUCACCCAUGUGCAGCCAGGACCGGGACGCGCCUUG
[5]
  apparent Kd: 177 nM
[6]
  apparent Kd: 106 nM

## UCGACAUCAGGAUAUACGAUGGAGUAGUUACGAGUAUCACGACAUGAGGAUCACCCAUGUAGAAGGGAUCGUCC
[1]
  apparent Kd: 21.4 nM
[2]
  apparent Kd: 17.7 nM

## UCGAGUGGGCAGAAGGUGUCGGACUAUACAUGAGGAUCACCCAUGUGGAAACCUCCCGGUUUGAACAAGGAUAUGCCUCGUAAA
[3]
  apparent Kd: 95.6 nM
[4]
  apparent Kd: 71.4 nM

## UCGAUGGUACCCGAUACCAGCAAUACAUCACAGACCUGAUACAUGAGGAUCACCCAUGUGUGCCCUUGGCAGCGGGUCCUGAAAA
[7]
  apparent Kd: 17.8 nM
[8]
  apparent Kd: 38.1 nM

## UGAGAACAUGUCUUUAAGUUUACCUCUGAUACCAGAUUGAAAGGCAUCCCUUGGCAGCAGCAUACAUGAGGAUCACCCAUGUCCU
[7]
  apparent Kd: 111 nM
[8]
  apparent Kd: 138 nM

## UGAGAAGUAGGAUAUAAGUACACCUACAUGAGGAUCACCCAUGUACCUAACGUAGCCGAUUUAGAAGGACUGUCAA
[1]
  apparent Kd: 58.7 nM
[2]
  apparent Kd: 35.5 nM

## UGAUGUAACAGAGGAUAUCACUCAAAUGCGGGCAUGUCGCACAUGUACAUGAGGAUCACCCAUGUUGAGAAGGCUGUGGUGCAA
[3]
  apparent Kd: 145 nM
[4]
  apparent Kd: 47.5 nM

## UGCCUCCAGCGAGGAUAUAUGUAGAGAUACACCAUAGAAGGCGCUGUAGUGGAACAUGAGGAUCACCCAUGUGACCUCGCCCGG
[1]
  apparent Kd: 13.2 nM
[2]
  apparent Kd: 17.6 nM

## UGGCUUGAAGGAUAUACAUGAGGAUCACCCAUGUAUCGCUAAAAGAGAAAUCCAUAAUGUAGAAGGUCAUCCCA
[1]
  apparent Kd: 8.91 nM
[2]
  apparent Kd: 12 nM

## UGGGAUAGCCAGAAGGUGGAAGCAACAACUGUCCAAGGAUAUGGUUGUUAUAAGGCAUCACACAUGAGGAUCACCCAUGUUAAU
[3]
  apparent Kd: 83.2 nM
[4]
  apparent Kd: 35.2 nM

## UGGGUCCGAUCAGGAUAUUAGCUACCGGAGUAUGACUGGUACUACAUGAGGAUCACCCAUGUUGCUAAGAAGGGAUGAACUGAA
[3]
  apparent Kd: 97.4 nM
[4]
  apparent Kd: 26.6 nM

## UGGGUUACCUCAGGAUAUCGCCUUGUACAUGAGGAUCACCCAUGUAGUAUCGGCCGUGUGUGCAUCGAGAAGGGAGUAACCUUC
[1]
  apparent Kd: 75.2 nM
[2]
  apparent Kd: 53.5 nM

## UGUACCUGUAUCUGGUCCAUAGUAUAACCUCGAGGACCGGUACGGCCGCCACUCGUCGGACCACAUGAGGAUCACCCAUGUACCG
[9]
  apparent Kd: 11.6 nM
[10]
  apparent Kd: 12.7 nM

## UGUAGACAUGAGGAUCACCCAUGUGCAACUGCAACAGGAUAUAGGGAGCGAUAGGAACGCCUAGAAGGGUUGAUCU
[3]
  apparent Kd: 28.2 nM
[4]
  apparent Kd: 24.6 nM

## UGUGGGUCCGAAGAUACCAGCCAGCACAGCAUGUGUUUAAACAUGAGGAUCACCCAUGUCGGCCCUUGGCAGCUUGGUUUGGACG
[7]
  apparent Kd: 15.5 nM
[8]
  apparent Kd: 12.1 nM

## UUAGCACAUGAGGAUCACCCAUGUCUCGAUACCAGAUAAGUUCCGAUCCCUUGGCAGCGACAAGCUUGCAAACUGCGACUAUUCU
Designed as: ON switch for theophylline, no ligand
  apparent Kd: 24.7 nM
Ligand present: theophylline, designed as: ON switch for theophylline
  apparent Kd: 25 nM

## UUCUUUGACGAGAAGGUCUCAACAUGAGGAUCACCCAUGUGAAUUAAUGGAACCAGGCCUGUUUAGAAGGAUAUCGCGGGAGUU
[1]
  apparent Kd: 10.9 nM
[2]
  apparent Kd: 13.8 nM

## UUGAUUACCCAAGCGUGAUGGUCCUAGGAACGAGGACCGGUACGGCCGCCACUCGCAAGCAAACAUGAGGAUCACCCAUGUUUAU
[9]
  apparent Kd: 13.1 nM
[10]
  apparent Kd: 23 nM

## UUUACACACUCAGGAUAUGAAUUCAAUUUAUCGGGCCGCUAACAUGAGGAUCACCCAUGUAACAUUCAGAAGGGAGAAGAGCCA
[1]
  apparent Kd: 17.5 nM
[2]
  apparent Kd: 13.7 nM

## UUUCAAGUAUCGGCCGCCACUCUAGUUGGUUGUUCAAUCCGAUUACAUGAGGAUCACCCAUGUCUGAGGACCGGGAUAAAGUAAU
[5]
  apparent Kd: 26.1 nM
[6]
  apparent Kd: 31.8 nM
